Measurements taken from ChEMBL document CHEMBL1275331, “Discovery of a novel 5-HT(3) antagonist/5-HT(1A) agonist 3-amino-5,6,7,8-tetrahydro-2-{4-[4-(quinolin-2-yl)piperazin-1-yl]butyl}quinazolin-4(3H)-one (TZB-30878) as an orally bioavailable agent for irritable bowel syndrome” (J Med Chem, 2010).
The source made the active and inactive calls. The calls are words filed in the database; no cut-off is given here.

Assays:
Rattus norvegicus [1] = assay: Induction of 5HT1A receptor-mediated lower lip retraction behavior in rat at 10 mg/kg, iv after 30 mins; format: functional, organism-based; parameters: dose 10 mg/kg
In short: (§1)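 Rats were conditioned to test procedures over 2 weeks and acclimated to the test cage for 1 h. Vehicle was saline containing diluted HCl. Lower lip retraction and flat body posture were scored on a 0–3 scale at 5, 10, 20 and 30 min after dosing.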

[2] = molecular target: T1, 5-hydroxytryptamine receptor 3A (Cavia porcellus) (UniProt O70212); assay: Inhibition of 5HT3 receptor-mediated contraction of guinea pig ileum at 0.1 umol/L after 20 mins relative to control; format: tissue-based
T1 sequence (whole entry): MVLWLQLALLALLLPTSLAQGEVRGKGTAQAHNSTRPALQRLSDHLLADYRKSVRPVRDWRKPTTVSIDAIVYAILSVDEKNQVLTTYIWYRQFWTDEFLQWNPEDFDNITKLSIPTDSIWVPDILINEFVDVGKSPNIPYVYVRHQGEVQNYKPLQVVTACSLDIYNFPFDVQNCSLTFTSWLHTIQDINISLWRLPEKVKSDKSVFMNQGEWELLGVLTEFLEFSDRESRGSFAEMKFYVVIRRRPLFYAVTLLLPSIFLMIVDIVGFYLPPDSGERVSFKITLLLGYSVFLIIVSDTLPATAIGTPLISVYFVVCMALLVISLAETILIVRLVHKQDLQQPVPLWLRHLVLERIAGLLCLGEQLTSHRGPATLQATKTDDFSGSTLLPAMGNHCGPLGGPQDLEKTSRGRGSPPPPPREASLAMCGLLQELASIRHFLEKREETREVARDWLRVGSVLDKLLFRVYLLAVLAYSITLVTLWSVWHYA
In short: (§2)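 Ileum strips in Tyrode solution at 37 °C, gassed 5% CO2/95% O2, isotonic contractions under 1 g load. After at least 3 stable contractions to 10 μM 2-methyl-5-HT, tissue exposed to compound or DMSO vehicle for 20 min, then 10 μM 2-methyl-5-HT re-added; contraction expressed as % inhibition of control.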

[3] = molecular target: T2, 5-hydroxytryptamine receptor 1A (Homo sapiens, UniProt P08908); assay: Agonist activity at human cloned 5HT1A receptor expressed in CHO cells assessed as stimulation of [35S]GTPgammaS binding after 30 mins by liquid scintillation counting; format: functional, cell-based
T2 sequence (P08908 whole entry): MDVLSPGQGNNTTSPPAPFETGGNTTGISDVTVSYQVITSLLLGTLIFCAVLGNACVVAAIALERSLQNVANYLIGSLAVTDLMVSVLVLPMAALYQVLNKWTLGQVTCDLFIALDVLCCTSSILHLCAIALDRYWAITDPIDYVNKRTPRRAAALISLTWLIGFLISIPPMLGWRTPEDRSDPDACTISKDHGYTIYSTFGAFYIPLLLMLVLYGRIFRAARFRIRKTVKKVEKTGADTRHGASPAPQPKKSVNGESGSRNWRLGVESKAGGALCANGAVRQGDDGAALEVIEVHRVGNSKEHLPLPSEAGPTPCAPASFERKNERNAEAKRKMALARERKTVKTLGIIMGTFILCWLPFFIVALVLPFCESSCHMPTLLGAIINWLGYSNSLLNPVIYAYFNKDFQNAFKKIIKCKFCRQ
In short: (§3)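 Membranes from CHO cells expressing human 5-HT1A were diluted in 20 mM HEPES/3 mM MgCl2/120 mM NaCl, pH 7.4. They were preincubated with 20 μM GDP and test drug for 20 min at 30 °C, then held on ice for 15 min. [35S]GTPγS (100 pM) was added for 30 min at 30 °C. Samples were filtered, washed with cold HEPES/MgCl2 buffer, and bound radioactivity counted; EC50 and Emax reported.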

Rattus norvegicus [4] = assay: […] activity in rat assessed as inhibition of 5HT-induced bradycardia at 100 ug/kg, iv by von Benzold-Jarisch reflex assay; format: functional
[5] = molecular target: T2, 5-hydroxytryptamine receptor 1A; assay: Displacement of [3H]8-OH-DPAT from human 5HT1A receptor expressed in CHO cells by liquid scintillation counting; format: cell-based
In short: (§4)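 CHO-cell membranes with human 5-HT1A were incubated with 0.25 nmol/L [3H]8-OH-DPAT (final) for 60 min at 27 °C. Buffer: 50 mM Tris-HCl, 10 mM MgSO4, 0.5 mM EDTA, 0.1% ascorbic acid, pH 7.4. Compound came from 270 μmol/L DMSO stock, diluted in buffer. Filtration was through GF/C presoaked in 0.3% polyethyleneimine, with two cold Tris washes. Run in duplicate or triplicate; percent inhibition of binding calculated.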

[6] = molecular target: T1, 5-hydroxytryptamine receptor 3A (Cavia porcellus); assay: Inhibition of 5HT3 receptor-mediated contraction of guinea pig ileum at 1 umol/L after 20 mins relative to control; format: tissue-based; in short: as §2
Rattus norvegicus [7] = assay: Induction of 5HT1A receptor-mediated behavioral activity in rat assessed as appearance of flat body posture at 10 mg/kg, iv after 30 mins; format: functional, organism-based; parameters: dose 10 mg/kg; in short: as §1
[8] = molecular target: T3, 5-hydroxytryptamine receptor 3A (Homo sapiens, UniProt P46098); assay: Displacement of [3H]BRL-43694 from human 5HT3 receptor expressed in HEK293 cells by liquid scintillation counting; format: cell-based
T3 sequence (P46098 whole entry): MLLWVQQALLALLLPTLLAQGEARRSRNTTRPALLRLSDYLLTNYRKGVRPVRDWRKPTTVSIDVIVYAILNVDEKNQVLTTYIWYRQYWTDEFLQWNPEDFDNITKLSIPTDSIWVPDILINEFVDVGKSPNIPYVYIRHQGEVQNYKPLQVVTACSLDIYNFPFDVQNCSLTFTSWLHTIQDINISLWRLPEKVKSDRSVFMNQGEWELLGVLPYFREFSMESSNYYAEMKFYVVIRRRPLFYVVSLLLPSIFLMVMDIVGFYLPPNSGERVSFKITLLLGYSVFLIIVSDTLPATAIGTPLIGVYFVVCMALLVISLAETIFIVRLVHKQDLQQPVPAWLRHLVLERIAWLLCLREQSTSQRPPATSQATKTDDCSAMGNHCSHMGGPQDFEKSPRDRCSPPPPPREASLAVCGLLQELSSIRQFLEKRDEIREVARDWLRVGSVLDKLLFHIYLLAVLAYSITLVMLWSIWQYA
In short: (§5)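 HEK-293 membranes expressing human 5-HT3 were incubated with 0.5 nmol/L [3H]BRL-43694 (final) for 60 min at 25 °C. Buffer: 50 mM Tris-HCl, 5 mM MgCl2, 1 mM EDTA, pH 7.5. Compound came from 270 μmol/L DMSO stock, diluted in buffer. Filtration was through GF/B presoaked in 0.5% polyethyleneimine, with two cold Tris washes. Run in duplicate or triplicate; percent inhibition calculated.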

[9] = molecular target: T4, 5-hydroxytryptamine receptor 1A (Homo sapiens) (UniProt P08908); assay: Agonist activity at human cloned 5HT1A receptor expressed in CHO cells assessed as stimulation of [35S]GTPgammaS binding at 900 uL after 30 mins by liquid scintillation counting; format: functional, cell-based; in short: as §3
T4 sequence (whole entry): T2 sequence (P08908 whole entry)

Rattus norvegicus [10] = assay: Effect on 5HT1A receptor-mediated hypothermic effect in rat assessed as change in rectal temperature at 10 mg/kg, iv after 30 mins; format: functional, organism-based; parameters: dose 10 mg/kg
In short: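 Rats were conditioned over 2 weeks and acclimated to the cage for 1 h before dosing (vehicle: saline with diluted HCl). Rectal temperature was recorded with a thermistor probe inserted 3 cm, before and 30 min after administration. The change in temperature was reported.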

[11] = Drug level in Sprague-Dawley rat blood at 3 mg/kg, po after 2 hrs by HPLC analysis; format: ADME, organism-based; parameters: dose 3 mg/kg, route oral; details: whole blood, read-out: Drug uptake
In short: (§6)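 Total compound concentration was measured in brain and blood at 2, 4 and 8 h after a single oral 3 mg/kg dose. Brain/blood ratio was also derived. Values are mean ± SD of three rats.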

[12] = Drug level in Sprague-Dawley rat blood at 3 mg/kg, po after 8 hrs by HPLC analysis; format: ADME, organism-based; parameters: dose 3 mg/kg, route oral; details: whole blood, read-out: Drug uptake; in short: as §6
[13] = Drug level in Sprague-Dawley rat brain at 3 mg/kg, po after 8 hrs by HPLC analysis; format: ADME, organism-based; parameters: dose 3 mg/kg, route oral; details: read-out: Drug uptake; in short: as §6
[14] = Drug level in Sprague-Dawley rat brain at 3 mg/kg, po after 4 hrs by HPLC analysis; format: ADME, organism-based; parameters: dose 3 mg/kg, route oral; details: read-out: Drug uptake; in short: as §6
[15] = Ratio of drug level in brain to blood in Sprague-Dawley rat at 3 mg/kg, po after 4 hrs; format: ADME, organism-based; parameters: dose 3 mg/kg, route oral
In short: (§7)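 Rats dosed 3 mg/kg orally; total compound levels measured in brain and blood at 2, 4 and 8 h, brain/blood ratio derived. Mean ± SD of three rats.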

[16] = Ratio of drug level in brain to blood in Sprague-Dawley rat at 3 mg/kg, po after 2 hrs; format: ADME, organism-based; parameters: dose 3 mg/kg, route oral; in short: as §7
[17] = Ratio of drug level in brain to blood in Sprague-Dawley rat at 3 mg/kg, po after 8 hrs; format: ADME, organism-based; parameters: dose 3 mg/kg, route oral; in short: as §7
[18] = Drug level in Sprague-Dawley rat brain at 3 mg/kg, po after 2 hrs by HPLC analysis; format: ADME, organism-based; parameters: dose 3 mg/kg, route oral; details: read-out: Drug uptake; in short: as §6
[19] = Drug level in Sprague-Dawley rat blood at 3 mg/kg, po after 4 hrs by HPLC analysis; format: ADME, organism-based; parameters: dose 3 mg/kg, route oral; details: whole blood, read-out: Drug uptake; in short: as §6
[20] = molecular target: T4, 5-hydroxytryptamine receptor 1A (Homo sapiens); assay: Displacement of [3H]8-OH-DPAT from human 5HT1A receptor expressed in CHO cells at 1000 nM by liquid scintillation counting; format: cell-based; in short: as §4
[21] = molecular target: T4, 5-hydroxytryptamine receptor 1A (Homo sapiens); assay: Displacement of [3H]8-OH-DPAT from human 5HT1A receptor expressed in CHO cells at 100 nM by liquid scintillation counting; format: cell-based; in short: as §4
[22] = molecular target: T5, 5-hydroxytryptamine receptor 3A (Homo sapiens) (UniProt P46098); assay: Displacement of [3H]BRL-43694 from human 5HT3 receptor expressed in HEK293 cells at 1000 nM by liquid scintillation counting; format: cell-based; in short: as §5
T5 sequence (whole entry): T3 sequence (P46098 whole entry)

[23] = molecular target: T5, 5-hydroxytryptamine receptor 3A (Homo sapiens); assay: Displacement of [3H]BRL-43694 from human 5HT3 receptor expressed in HEK293 cells at 100 nM by liquid scintillation counting; format: cell-based; in short: as §5

Question: For `Cc1cc(N2CCN(CCCCc3nc4c(c(=O)n3N)CCCC4)CC2)nc2ccccc12`, which Activity (Rattus norvegicus [1]) is on record?
Answer: Its Activity is “inactive”.

Question: What about the inhibition [2] of the same compound?
Answer: The inhibition was 97.1%.

Question: What about the EC50 [3] of the same compound?
Answer: The EC50 was 13.7 nM.

Question: And the inhibition in vivo at 0.1 mg/kg (Rattus norvegicus [4])?
Answer: The inhibition in vivo at 0.1 mg/kg was 64.5%.

Question: And the IC50 [5]?
Answer: Its IC50 is < 10 nM.

Question: And the inhibition [6]?
Answer: Its inhibition is 100%.

Question: And the Activity (Rattus norvegicus [7])?
Answer: The Activity was “inactive”.

Question: And the IC50 [8]?
Answer: Its IC50 is 59.1 nM.

Question: What about the Emax [9] of the same compound?
Answer: Its Emax is 93.5%.

Question: What about the Activity (Rattus norvegicus [10]) of the same compound?
Answer: The Activity was “inactive”.

Question: For `Nn1c(SCCCN2CCN(c3ccc4ccccc4n3)CC2)nc2c(c1=O)CCCC2`, which concentration at 2 h [11] is on record?
Answer: Its concentration at 2 h is 21.2 nM.

Question: And the concentration at 8 h [12]?
Answer: Its concentration at 8 h is 5.17 nM.

Question: And the concentration at 8 h [13]?
Answer: Its concentration at 8 h is 13 nM.

Question: And the concentration at 4 h [14]?
Answer: Its concentration at 4 h is 32.2 nM.

Question: What about the Kp at 4 h [15] of the same compound?
Answer: Its Kp at 4 h is 3.05.

Question: And the inhibition [2]?
Answer: Its inhibition is 80%.

Question: And the EC50 [3]?
Answer: The EC50 was 182 nM.

Question: And the IC50 [5]?
Answer: Its IC50 is 5.6 nM.

Question: And the Kp at 2 h [16]?
Answer: The Kp at 2 h was 2.99.

Question: What about the inhibition [6] of the same compound?
Answer: The inhibition was 95.1%.

Question: And the Kp at 8 h [17]?
Answer: The Kp at 8 h was 2.53.

Question: What about the IC50 [8] of the same compound?
Answer: The IC50 was 63.8 nM.

Question: And the concentration at 2 h [18]?
Answer: Its concentration at 2 h is 63.1 nM.

Question: What about the Emax [9] of the same compound?
Answer: Its Emax is 90.3%.

Question: And the concentration at 4 h [19]?
Answer: Its concentration at 4 h is 10.6 nM.

Question: What does the source list for `Nn1c(=O)c2c(nc1[C@H]1CC[C@H](N3CCN(c4ccc5ccccc5n4)CC3)CC1)CCCC2`?
Answer: inhibition [20]: 96.3%; inhibition [21]: 76.9%; inhibition [22]: 18.4%; inhibition [23]: 1.4%

Question: Which inhibition [20] does the source give for `Nn1c(=O)c2c(nc1[C@H]1CC[C@@H](N3CCN(c4ccc5ccccc5n4)CC3)CC1)CCCC2` here?
Answer: The inhibition was 91.5%.

Question: What about the inhibition [21] of the same compound?
Answer: Its inhibition is 42.3%.

Question: And the inhibition [22]?
Answer: The inhibition was 87.3%.

Question: And the inhibition [23]?
Answer: Its inhibition is 19.6%.
